For assay [1], the system named is MCF7. Put plainly: Effect on Hsp90 level in human MCF7 cells after 24 hrs by Western blot analysis. Format: functional, cell-based.
Assay [2] deals with T1, Heat shock protein HSP90 (Homo sapiens, UniProt P07900+P08238). Put plainly: Inhibition of Hsp90 in human MCF7 cells assessed as Akt degradation after 24 hrs by Western blot analysis. Format: cell-based. An outline of the steps:
(§1)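 MCF-7 cells treated across a range of concentrations (in µM). Cell lysates were analysed by western blot for the Hsp90-dependent client proteins Her2, Raf and Akt. Geldanamycin (500 nM) served as positive control and DMSO as negative control.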
(In general: In western blotting, separated proteins are transferred to a membrane and probed.)

The target of assay [3] is T1, Heat shock protein HSP90. Put plainly: Inhibition of Hsp90 in human MCF7 cells assessed as Raf degradation after 24 hrs by Western blot analysis. Format: cell-based. In short, it runs like this:
as §1

The target of assay [4] is T1, Heat shock protein HSP90. Put plainly: Inhibition of Hsp90 in human MCF7 cells assessed as Her2 degradation after 24 hrs by Western blot analysis. Format: cell-based. An outline of the steps: as §1
Assay [5] has as its system MCF7. Put plainly: Antiproliferative activity against human MCF7 cells. In kind it is functional, cell-based. An outline of the steps:
(§2)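 Cell growth inhibition with values in µM, reported as mean ± standard deviation from at least two separate experiments, each run in triplicate.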

Assay [6] deals with SK-BR-3. Put plainly: Antiproliferative activity against human SKBR3 cells. Format: functional, cell-based. In short, it runs like this:
as §2

The target of assay [7] is SKBr3 (Homo sapiens). Put plainly: Antiproliferative activity against human SKBr3 cells.
Assay [8] concerns the target T1, Heat shock protein HSP90. Put plainly: Inhibition of Hsp90 (unknown origin). In kind it is protein assay.

Activity, inhibition and IC50 data for 29 compounds are collected here from ChEMBL document CHEMBL2321658 (ACS Med Chem Lett, 2013).

The source made the active and inactive calls. The calls are words filed in the database; no cut-off is given here.

With `CC(C)=CCc1cc(C(=O)Nc2cc3ccc(OC4CCN(C)CC4)c(C)c3oc2=O)ccc1OCCCN(C)C`, in assay [1], the outcome was inactive. The inhibition result in assay [2], in assay [3] and in assay [4] was “Dose-dependent effect” each time. Further, the IC50 (in general, the point on the concentration scale where inhibition reaches its midpoint) was 0.46 µM in assay [5] and 0.25 µM in assay [6]. For the compound `COc1cccc(-c2cc(C(=O)Nc3cc4ccc(O[C@@H]5OC(C)(C)[C@H](OC)[C@@H](O)[C@H]5O)c(C)c4oc3=O)ccc2OC)c1`, the IC50 in assay [7] is 7.5 µM.

In turn, `CO[C@@H]1[C@@H](O)[C@@H](O)[C@H](Oc2ccc3cc(NC(=O)c4ccc(O)c(CC=C(C)C)c4)c(=O)oc3c2C)OC1(C)C` displayed an IC50 in assay [7] of 10.9 µM. With `COc1ccc(C(=O)Nc2cc3ccc(OC4CCN(C)CC4)c(C)c3oc2=O)cc1CC=C(C)C`, the IC50 worked out at 1.58 µM in assay [5] and 1.41 µM in assay [6]. Taken in the same sequence, the figures for `Cc1c(OC2CCN(C)CC2)ccc2cc(NC(=O)c3ccc(O)c(Cl)c3)c(=O)oc12` were 1.48 µM and 2.3 µM.

For the compound `COc1cccc(-c2cc(C(=O)Nc3cc4ccc(OC5CCN(C)CC5)c(C)c4oc3=O)ccc2OC(C)=O)c1`, the values for the IC50 in assay [5] and in assay [6] were 0.91 µM and 0.92 µM, respectively. On to `COc1cccc(-c2cc(C(=O)Nc3cc4ccc(O[C@@H]5OC(C)(C)[C@H](OC)[C@@H](O)[C@H]5O)c(OC)c4oc3=O)ccc2OC)c1`, for which, in assay [7], the IC50 worked out at 13.9 µM.

Turning to `COc1ccc(C(=O)Nc2cc3ccc(OC4CCN(C)CC4)c(C)c3oc2=O)cc1-c1cccc(OC(C)=O)c1`, the IC50 in assay [5] is 0.36 µM; in assay [6], 0.29 µM. For the compound `Cc1c(OC2CCN(C)CC2)ccc2cc(NC(=O)c3ccc(O)c(CCC(C)C)c3)c(=O)oc12`, the IC50 in assay [5] was found to be 1.25 µM; in assay [6], 0.6 µM. Take `Cc1c(OC2CCN(C)CC2)ccc2cc(NC(=O)c3ccccc3)c(=O)oc12`: the half-inhibitory concentration (IC50) was 11.7 µM in assay [5] and 11.5 µM in assay [6]. Taken in the same sequence, the figures for `CC(=O)Oc1ccc(C(=O)Nc2cc3ccc(OC4CCN(C)CC4)c(C)c3oc2=O)cc1Cl` were 1.61 µM and 3.5 µM.

In the case of `Cc1c(OCCC2CCCCN2)ccc2cc(NC(=O)Nc3ccc(Cl)cc3)c(=O)oc12` (centres undefined), the IC50 in assay [7] stood at 0.21 µM.

In the case of `COc1ccc(C(=O)Nc2cc3ccc(OC4CCN(C)CC4)c(C)c3oc2=O)cc1-c1cccc(O)c1`, the half-maximal inhibitory concentration (IC50) amounted to 0.38 µM in assay [5], 0.31 µM in assay [8] and 0.31 µM in assay [6]. Turning to `CC(C)=CCc1cc(C(=O)Nc2cc3ccc(OC4CCN(C)CC4)c(C)c3oc2=O)ccc1OC1CCN(C)CC1`, the IC50 in assay [5] stood at 0.47 µM; in assay [6], 0.21 µM. On the same counts, the results for `Cc1c(OC2CCN(C)CC2)ccc2cc(NC(=O)c3ccc(O)cc3)c(=O)oc12` are 1.43 µM and 0.84 µM. Regarding `C=CCc1cc(C(=O)Nc2cc3ccc(OC4CCN(C)CC4)c(C)c3oc2=O)ccc1O`, the IC50 was 2.17 µM in assay [5] and 2.43 µM in assay [6].

The compound `Cc1ccc(NC(=O)Nc2cc3ccc(OC4CCN(C)CC4)c(C)c3oc2=O)cc1` had a half-maximal inhibitory concentration (IC50) in assay [7] of 0.27 µM. For `C#CCOc1ccc(C(=O)Nc2cc3ccc(OC4CCN(C)CC4)c(C)c3oc2=O)cc1CC=C(C)C`, the half-inhibitory concentration (IC50) is 1.12 µM in assay [5] and 1.4 µM in assay [6].

Consider `Cc1c(OC2CCN(C)CC2)ccc2cc(NC(=O)c3ccc4c(c3)CCC(C)(C)O4)c(=O)oc12`, for which the values for the IC50 in assay [5] and in assay [6] were 5.01 µM and 3.46 µM, respectively. Taken in the same sequence, the figures for `CC(C)=CCc1cc(C(=O)Nc2cc3ccc(OC4CCN(C)CC4)c(C)c3oc2=O)ccc1OCCN(C)C` were 0.72 µM and 0.33 µM. In turn, `COc1ccc(C(=O)Nc2cc3ccc(O[C@@H]4OC(C)(C)[C@H](OC)[C@@H](O)[C@H]4O)c(C)c3oc2=O)cc1-c1cccc(O)c1` gave an IC50 in assay [7] of 2.9 µM. Same read-out and setting: the same measure for `Cc1ccc(NC(=O)Nc2cc3ccc(OC4CCN(C)CC4)c(C)c3oc2=O)cc1C`: 0.31 µM. For the compound `C=CCc1cc(C(=O)Nc2cc3ccc(OC4CCN(C)CC4)c(C)c3oc2=O)ccc1OC(C)=O`, the IC50 is 2 µM in assay [5] and 2.26 µM in assay [6]. For `CC(C)=CCc1cccc(C(=O)Nc2cc3ccc(OC4CCN(C)CC4)c(C)c3oc2=O)c1`, the IC50 is 2.1 µM in assay [5] and 1.68 µM in assay [6]. For `CC(=O)Oc1ccc(C(=O)Nc2cc3ccc(OC4CCN(C)CC4)c(C)c3oc2=O)cc1`, the figures for the IC50 in assay [5] and in assay [6] were 1.62 µM and 1.67 µM, respectively. On to `Cc1c(OC2CCN(C)CC2)ccc2cc(NC(=O)Nc3ccc(Cl)cc3)c(=O)oc12`, for which, in assay [7], the IC50 was 0.17 µM. For the compound `COc1cccc(-c2cc(C(=O)Nc3cc4ccc(OC5CCN(C)CC5)c(C)c4oc3=O)ccc2O)c1`, the results for the IC50 in assay [5] and in assay [6] were 0.81 µM and 0.86 µM, respectively. As for `CCCCOc1ccc(C(=O)Nc2cc3ccc(OC4CCN(C)CC4)c(C)c3oc2=O)cc1CC=C(C)C`, the figures for the IC50 in assay [5] and in assay [6] were 1.44 µM and 1.4 µM, respectively. `COc1cccc(-c2cc(C(=O)Nc3cc4ccc(OC5CCN(C)CC5)c(C)c4oc3=O)ccc2OC)c1` showed an IC50 in assay [7] of 1.34 µM.
